HePTP inh = inhibitors of human HePTP phosphatase, primary screen, biochemical, absorbance, leukemia target. Tyrosine-protein phosphatase non-receptor type 7 (Homo sapiens), P35236. inhibition, % at 20 µM. recombinant HePTP phosphatase activity, OD absorbance. 110,000 compounds, 0.64% hits; in the data active = inhibition above about 50%;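 note: plate controls were vehicle for no effect and reference inhibitor for full effect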
Target sequence (P35236 whole entry, looked up): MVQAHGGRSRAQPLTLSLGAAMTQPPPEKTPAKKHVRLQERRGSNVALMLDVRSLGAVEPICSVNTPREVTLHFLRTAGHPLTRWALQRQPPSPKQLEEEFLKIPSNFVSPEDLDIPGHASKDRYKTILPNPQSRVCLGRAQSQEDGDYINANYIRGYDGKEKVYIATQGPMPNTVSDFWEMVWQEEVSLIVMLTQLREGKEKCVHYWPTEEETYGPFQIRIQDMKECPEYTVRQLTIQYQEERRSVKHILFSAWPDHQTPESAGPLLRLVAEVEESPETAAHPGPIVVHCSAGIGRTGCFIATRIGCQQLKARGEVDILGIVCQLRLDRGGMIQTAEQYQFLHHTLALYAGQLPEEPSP
tolC growth inh = growth inhibitors of E. coli tolC mutant, primary screen, strain BW25113 ΔtolC::kan, 384-well | OD615 | growth inhibition, % at 10 µM (by protocol) | 65,000 compounds, 2.2% hits | AID 573, 2007;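 active = growth inhibition at or above a cutoff equal to the mean over every tested compound plus 3 SD, cut at about 60% in these data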;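 note: growth measured after 20 h incubation at 37 °C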
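System: E. coli ΔtolC::kan strain BW25113; Buffer or medium: LB broth supplemented with 50 µg/mL kanamycin; Compound: 10 µM final, single dose; Incubation: bacterial growth with compound for 20 h at 37 °C; Signal: A615 absorbance measurement; Evaluation: growth inhibition in percent.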
AP complement = alternative complement pathway inhibitors, primary screen, biochemical, ELISA, human serum, orthogonally pooled compounds | LPS-coated ELISA, C3 deposition; tested in compound mixtures | inhibition, % at 5 µM | 62,000 compounds, 0.08% hits | AID 1235, 2008;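 active = inhibition above 30% in each of the two pooled mixtures holding the compound, so the lower value exceeds 30%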;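 note: 0% = serum in Mg-EGTA without compound and 100% = EDTA serum blank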
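Assay system: human serum alternative complement pathway, C3 deposition on LPS-coated wells; Dosing: 5 µM per compound in ten-compound mixtures; Detection: Anti-C3 ELISA, OD 450 nm; Buffer or medium: Mg2+-EGTA GVB++ buffer containing human serum at 1:15 dilution; Timing: 1 h at 37 °C; Replication: two different pools per compound.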
Ecoli WT expand = growth inhibitors of wild-type E. coli, primary screen, strain BW25113, expanded library, OD600; OD600 absorbance; growth inhibition, % at 100 µM; 98,000 compounds, 0.15% hits;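 active = growth inhibition above about 50% at one test dose, limit read from the data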;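 note: growth measured after 20 h incubation at 37 °C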
PLAP act = PLAP enzyme activators, biochemical, luminescence, HTS; Alkaline phosphatase, placental type (Homo sapiens), P05187; 96,000 compounds, 1.2% hits; activation fold at 20 µM; purified PLAP enzyme, luminescent substrate read-out; stronger effect = higher value; in the data active = activation fold above about 2
Starred values were filed as active, the others as inactive; x = no result given. In the library only some 2.3% were active in any assay of this set; here they are far more common.

SMILES	HePTP inh	tolC growth inh	AP complement	Ecoli WT expand	PLAP act
O=C(/C=C/c1ccco1)Nc1ccccc1C(=O)O	95.5*	x	x	x	x
COCCNC(=O)CN(c1cccc(OC)c1)S(=O)(=O)c1ccccc1	4.9	x	x	x	x
CCCc1cc(C(=O)Cc2ccc(C(=O)OCC)o2)c(O)cc1O	10.3	65.5*	24.2	12.0	8.6
COc1cccc(Oc2cn[nH]c2-c2ccc(O)cc2O)c1	-6.6	96.5*	-9.3	24.0	2*
Cc1c(C#N)c(N)c(C(=O)c2ccccc2)n1-c1ccccc1	70.3*	x	x	x	x
CCn1cc(C(=O)N2CCn3c(nc4ccccc43)C2)c(=O)c2ccc(C)nc21	1.8	-6.7	3.4	1.0	1.4
O=C(CCSc1nnc2scc(-c3ccccc3)n12)Nc1nc(-c2ccccc2)ns1	-9.7	65.3*	6.9	-7.0	1
CC(=O)c1ccc(-n2nnnc2SCC(=O)NNC(=O)c2ccco2)cc1	x	x	x	2.0	2.2*
COc1ccccc1NC(=O)CN(Cc1ccccc1)S(=O)(=O)c1ccccc1	4.9	x	x	x	x
COc1ccc(NC(=O)c2ccc(C)c([N+](=O)[O-])c2)cc1	12.0	x	x	x	x
Cc1ccc(-c2nc3ccccc3o2)cc1NC(=O)c1cccc(Br)c1	-5.1	x	x	x	x
CCOc1ccc(C(=O)Nc2ccc(OC(F)(F)F)cc2)cc1Br	7.8	x	x	x	x
CC(=O)Oc1c(-c2ccccc2)c2nc3ccccc3nc2c2ccccc12	-14.4	x	x	x	x
Cc1cc(NC(=O)c2noc3c2CCCC3)nn1Cc1ccc(Cl)cc1	4.3	80.9*	6.1	6.0	0.9
O=C(Nc1ccc(S(=O)(=O)N2CCc3ccccc32)cc1)c1cccc([N+](=O)[O-])c1	-3.1	x	x	x	x
CCOc1ccc(N(CC(=O)N2CCOCC2)S(=O)(=O)c2ccccc2)cc1	-0.3	x	x	x	x
Cc1cccc(N(CC(=O)NC2CCCC2)C(=O)CCCC(=O)Nc2ccccn2)c1	9.5	-8.6	18.3	0.0	2*
COc1ccc(CCNc2oc(COc3ccccc3F)nc2C#N)cc1	8.3	88.5*	11.0	-6.0	1.3
CCc1cc(C(=O)Cc2nc3ccccc3[nH]2)c(O)cc1O	8.6	13.0	10.4	16.0	2.3*
CC1CCCN(c2ncnc3c2cnn3-c2ccccc2)C1 (centres undefined)	4.8	58.6	9.4	x	x
COc1ccc(S(=O)(=O)N(CC(=O)N2CCCCCC2)c2ccc(C)cc2)cc1OC	11.8	x	x	x	x
Cc1ccc(C)c(NC(=S)NNC(=O)c2sccc2C)c1	x	x	x	-5.0	2.6*
O=C(COc1ccc2ccccc2c1Br)N1CCN(c2ccccn2)CC1	-4.2	92.7*	9.9	-15.0	1.1
O=S(=O)(Nc1cc(Cl)ccc1N1CCCCC1)c1cccs1	10.0	62.0*	12.1	-6.0	1.1
CC(=O)C1=C(O)CCC1=N	4.2	-23.3	39.1*	6.0	1
SMILES	HePTP inh	tolC growth inh	AP complement	Ecoli WT expand	PLAP act
N#Cc1cc2c(nc1SCc1nc3ccccc3[nH]1)CCC2	9.1	56.9	-10.4	3.0	2.1*
CCOC(=O)N1CCC(NC(=O)C2CCN(C(=O)N3CCOc4ccccc43)CC2)CC1	4.5	-9.2	20.3	-4.0	2.1*
CC(Nc1cccc2ccccc12)C(=O)N/N=C/c1ccc(O)cc1O (centres undefined)	3.9	x	x	x	x
CC(C)(C)c1[nH]nc2c1C(Cc1ccccc1)C(C#N)=C(N)O2 (centres undefined)	6.2	64.2*	2.7	10.0	1.7
Cc1ccc(C(=O)c2cc3ccccc3o2)cc1	x	x	x	5.0	0.9
CCn1cc(C(=O)Nc2nncs2)c(=O)c2cc(F)c(N3CCN(C(=O)c4ccco4)CC3)cc21	7.1	100.0*	14.8	x	x
CCOC(=O)C1=C(C)N=c2s/c(=C\c3ccc([N+](=O)[O-])o3)c(=O)n2C1c1ccc(OC)cc1 (centres undefined)	51.9*	x	x	x	x
O=C(Nc1ccc(-c2nc3ccccc3o2)c(O)c1)c1ccc(-c2ccc([N+](=O)[O-])cc2)o1	31.0	x	x	x	x
CCCc1cc(C(=O)Cc2nc3ccccc3s2)c(O)cc1O	x	x	x	8.0	1.5
CCN(CC)CCCOc1ccc(Cl)cc1C	2.2	x	x	x	x
COCc1cc(C)nc2sc3c(=O)oc(C)nc3c12	-0.1	66.1*	-1.7	4.0	1.1
CCNC(=S)NNC(=O)c1cc(C2CC2)nc2ccccc12	x	x	x	4.0	2.1*
COc1cc(OC)cc(C(=O)N(Cc2nc(-c3cccc(C)c3)no2)C(C)C)c1	-0.9	66.6*	20.1	-10.0	1.5
O=C(NCc1ccc2c(c1)OCO2)C(O)(c1ccccc1)c1ccccc1	5.6	x	x	x	x
CSCCOC(=O)C1=C(C)NC(=O)CC1c1ccccc1Cl (centres undefined)	6.9	62.5*	12.6	13.0	1.1
O=C(CCCN1C(=O)c2ccccc2C1=O)Nc1ccccc1C(=O)N1CCCC1	1.3	x	x	x	x
O=C1NC(=O)C(=Cc2ccc(OCCOc3ccccc3)cc2)C(=O)N1	1.6	x	x	x	x
C=CCSc1nc(O)c(CC)c(=O)n1C(C)CC (centres undefined)	7.8	24.1	18.2	1.0	1.2
CC(=O)Nc1ccc(N2CCCCC2)c(C(=O)Nc2cccc(C)c2)c1	x	x	x	3.0	1
CCOc1ccc2nc(NC(=O)COc3ccccc3C)sc2c1	8.6	x	x	x	x
CCC(C)(C)n1nnnc1CN(Cc1ccc(Cl)cc1)Cc1ccco1	12.6	81.4*	1.1	3.0	1.4
CCNC(=S)NNC(=O)c1ccccc1OC(F)F	x	x	x	0.0	2.9*
COc1nc(N(c2ccccc2)c2ccccc2)nc(-n2ccnc2)n1	2.7	94.5*	5.9	25.0	1
O=C1c2ccc(-c3nc4ccccc4c(=O)o3)cc2C(=O)N1c1cccc(I)c1	6.0	x	x	x	x
Cc1ccccc1OCC(=O)N(Cc1nc(-c2ccccc2)no1)C(C)C	1.9	36.4	18.5	-11.0	1
SMILES	HePTP inh	tolC growth inh	AP complement	Ecoli WT expand	PLAP act
O=C(O)c1ccccc1SC1CC(=O)N(c2ccc([N+](=O)[O-])cc2)C1=O (centres undefined)	-8.2	x	x	x	x
CN(C)Cc1nc2c(c(=O)[nH]1)C(C)(C)Cc1ccccc1-2	x	x	x	2.0	2.3*
CCc1nnc(NC(=O)C2CCCC2)s1	-6.7	x	x	x	x
CCOC(=O)Cc1c(C)nc2c(-c3ccc(Cl)cc3)c[nH]n2c1=O	3.6	98.7*	-5.0	21.0	1
Cc1ccc(-n2c(C)cc(C3N=C(N)Nc4nc5ccccc5n43)c2C)c(C)c1 (centres undefined)	4.6	100.0*	10.7	-21.0	5.4
Cc1ccc2cc(CN(Cc3ccccc3)Cc3nnnn3C3CCCC3)c(=O)[nH]c2c1	2.6	73.1*	20.6	-18.0	1.6
CC(NC(=O)c1ccccc1)c1ccc(Cl)cc1 (centres undefined)	-0.5	x	x	x	x
CCC(C)c1ccc(OCC(=O)Nc2ccc3c(c2)C(=O)N(c2cccc(C)c2C)C3=O)cc1 (centres undefined)	-6.4	x	x	x	x

Screening results deposited in PubChem BioAssay by several laboratories.
